Source: ChEMBL document CHEMBL1154527, “Tethered indoles as functionalizable ligands for the estrogen receptor” (Bioorg Med Chem Lett, 2009)

Assays:
[1] = molecular target: T1, Estrogen receptor (Homo sapiens) (UniProt P03372); assay: Relative binding affinity to ERalpha by radiometric binding assay relative to estradiol
T1 sequence (whole entry): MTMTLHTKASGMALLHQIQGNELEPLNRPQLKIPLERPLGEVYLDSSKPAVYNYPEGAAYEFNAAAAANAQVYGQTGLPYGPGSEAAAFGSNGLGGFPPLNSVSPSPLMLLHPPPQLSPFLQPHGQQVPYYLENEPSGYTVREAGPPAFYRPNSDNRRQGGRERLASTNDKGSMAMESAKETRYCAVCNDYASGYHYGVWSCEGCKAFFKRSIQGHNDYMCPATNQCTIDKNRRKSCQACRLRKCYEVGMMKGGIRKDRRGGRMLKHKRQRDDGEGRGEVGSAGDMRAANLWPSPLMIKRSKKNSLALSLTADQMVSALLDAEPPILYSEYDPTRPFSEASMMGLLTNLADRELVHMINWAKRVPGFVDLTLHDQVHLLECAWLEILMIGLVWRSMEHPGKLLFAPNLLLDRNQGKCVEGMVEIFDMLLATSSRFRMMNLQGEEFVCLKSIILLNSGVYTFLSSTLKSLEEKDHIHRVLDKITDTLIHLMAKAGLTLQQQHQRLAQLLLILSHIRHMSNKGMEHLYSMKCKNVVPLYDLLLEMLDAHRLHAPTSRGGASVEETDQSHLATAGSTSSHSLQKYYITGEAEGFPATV
Outline: (§1)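 RBA values for the PAMAM-dendrimer conjugate are calculated from the concentration of attached ligand rather than that of the conjugate.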

[2] = molecular target: Estrogen receptor beta (Homo sapiens) (UniProt Q92731); assay: Relative binding affinity to ERbeta by radiometric binding assay relative to estradiol; outline: as §1
Chain of Estrogen receptor beta (Homo sapiens) (Q92731 whole entry): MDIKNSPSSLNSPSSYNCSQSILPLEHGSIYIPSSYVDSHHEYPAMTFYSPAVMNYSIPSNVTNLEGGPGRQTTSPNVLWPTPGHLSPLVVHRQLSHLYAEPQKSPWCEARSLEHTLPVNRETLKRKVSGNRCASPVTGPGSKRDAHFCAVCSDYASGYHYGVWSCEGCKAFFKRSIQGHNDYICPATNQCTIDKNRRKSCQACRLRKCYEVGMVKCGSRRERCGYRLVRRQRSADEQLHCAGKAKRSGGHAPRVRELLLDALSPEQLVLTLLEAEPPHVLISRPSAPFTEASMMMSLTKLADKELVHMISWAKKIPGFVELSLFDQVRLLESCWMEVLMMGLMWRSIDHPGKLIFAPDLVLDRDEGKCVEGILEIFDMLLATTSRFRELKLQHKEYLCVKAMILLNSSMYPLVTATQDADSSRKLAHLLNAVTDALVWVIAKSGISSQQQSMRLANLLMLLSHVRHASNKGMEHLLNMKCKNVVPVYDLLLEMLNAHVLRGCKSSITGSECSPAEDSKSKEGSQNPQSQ

SMILES | relative binding affinity (RBA) [1] | relative binding affinity (RBA) [2]
COCCCCCCn1c(-c2ccc(O)cc2)c(C)c2cc(O)ccc21 | 11 | 2
Cc1c(-c2ccc(O)cc2)n(Cc2ccc(O)cc2)c2ccc(O)cc12 | 10 | 1
Cc1c(-c2ccc(O)cc2)n(CCCCCCO)c2ccc(O)cc12 | 13 | 1.4
CC(=O)NCCNCc1ccc(OCCCn2c(-c3ccc(O)cc3)c(C)c3cc(O)ccc32)cc1 | 2.17 | 0.24

More lines, now with the values ahead:

relative binding affinity (RBA) [1] | relative binding affinity (RBA) [2] | SMILES
 | 1.2 | CCCCOc1ccc(Cn2c(-c3ccc(O)cc3)c(C)c3cc(O)ccc32)cc1
 | 0.084 | CCSC(SCC)c1ccc(OCCCn2c(-c3ccc(O)cc3)c(C)c3cc(O)ccc32)cc1
 | 3 | CCCCOCCCCCCn1c(-c2ccc(O)cc2)c(C)c2cc(O)ccc21
11 | 6.5 | COc1ccc(Cn2c(-c3ccc(O)cc3)c(C)c3cc(O)ccc32)cc1
 | 0.048 | Cc1ccc(C(=O)NCCCCn2c(-c3ccc(O)cc3)c(C)c3cc(O)ccc32)cc1
